Marks after values point to notes of the source that are not given here.
Columns and labels:
human ERβ = human ERβ (Homo sapiens, UniProt Q92731); test: Ligand binding assay for ERβ
human ERα = biological target: T1, human ERα (Homo sapiens, UniProt P03372); test: Ligand binding assay for ERα
T1 sequence (P03372 1-595): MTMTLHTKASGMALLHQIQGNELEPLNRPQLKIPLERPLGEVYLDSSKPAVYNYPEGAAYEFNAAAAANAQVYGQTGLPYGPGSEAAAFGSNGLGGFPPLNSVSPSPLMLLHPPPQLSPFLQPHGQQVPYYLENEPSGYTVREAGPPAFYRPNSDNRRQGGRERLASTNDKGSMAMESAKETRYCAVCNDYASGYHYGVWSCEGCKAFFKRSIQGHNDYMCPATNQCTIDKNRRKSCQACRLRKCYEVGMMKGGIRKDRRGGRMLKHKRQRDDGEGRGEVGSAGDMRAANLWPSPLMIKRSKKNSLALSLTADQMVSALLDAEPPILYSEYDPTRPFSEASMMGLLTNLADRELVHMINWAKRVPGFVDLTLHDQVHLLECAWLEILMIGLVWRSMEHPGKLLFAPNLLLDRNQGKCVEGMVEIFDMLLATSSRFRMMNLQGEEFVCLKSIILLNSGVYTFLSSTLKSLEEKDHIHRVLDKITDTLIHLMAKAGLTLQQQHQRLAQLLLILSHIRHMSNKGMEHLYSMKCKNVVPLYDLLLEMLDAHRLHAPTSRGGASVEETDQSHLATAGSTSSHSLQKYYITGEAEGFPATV

uterus of immature rats = test: Uterotrophic assay in immature female rats; type: in vivo, Sprague Dawley rats; settings: 3 days; for Body weight, mean / Uterus wet weight, mean / Uterus/body weight: immature female rats; for Change in wet uterine weight: immature rats
In short: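 Female Sprague Dawley rats were housed at 23±1°C on a standard diet. From postnatal day 20 they were injected s.c. once daily for 3 days at 10 ml/kg in sesame oil. Doses were test compound at 1 g/kg/day or 17α-ethynylestradiol at 0.1 or 3 µg/kg/day; controls got sesame oil. Vaginal opening and clinical signs were monitored. On day 23, 27 h after the last dose, uteri were excised with ovaries attached and weighed. Dunnett's test was used versus controls.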

[1] = test system: luminal epithelium of the uterus; test: Histology of uterine luminal epithelial cell height in immature rats; type: in vivo, Sprague Dawley rats; settings: 3 days
In short: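 Rats got daily s.c. doses for 3 days from postnatal day 20 and were killed 27 h after the last dose. Uteri were fixed in Bouin's solution for 24 h, paraffin-embedded, cut as 8 µm serial cross sections and H&E-stained. Luminal epithelial cell height was measured by light microscopy in the mid-region of each horn, in five areas from five sections ~160 µm apart. Mean and SD were reported; Dunnett's test compared groups with sesame-oil controls.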

MCF-7 cells = test: MCF-7 cell proliferation assay; type: cell-based, human; settings: 1 μM
In short: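 MCF-7 cells were kept in RPMI-1640 with 10% heat-inactivated FBS at 37°C and 5% CO2. Cells were seeded at 10 000 cells/well in phenol red-free RPMI-1640 with 10% charcoal dextran-treated FBS. After 1 day the medium was changed and cells received test compound (0.001–0.1 mM) or 0.5 nM E2, with or without 1 µM tamoxifen. After three days, proliferation was read by colorimetric MTT assay. Mean and SD of six experiments.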

[2] = 1 g kg^−1 day^−1 s.c., vs vehicle-treated controls

Sequence of human ERβ (Q92731 whole entry): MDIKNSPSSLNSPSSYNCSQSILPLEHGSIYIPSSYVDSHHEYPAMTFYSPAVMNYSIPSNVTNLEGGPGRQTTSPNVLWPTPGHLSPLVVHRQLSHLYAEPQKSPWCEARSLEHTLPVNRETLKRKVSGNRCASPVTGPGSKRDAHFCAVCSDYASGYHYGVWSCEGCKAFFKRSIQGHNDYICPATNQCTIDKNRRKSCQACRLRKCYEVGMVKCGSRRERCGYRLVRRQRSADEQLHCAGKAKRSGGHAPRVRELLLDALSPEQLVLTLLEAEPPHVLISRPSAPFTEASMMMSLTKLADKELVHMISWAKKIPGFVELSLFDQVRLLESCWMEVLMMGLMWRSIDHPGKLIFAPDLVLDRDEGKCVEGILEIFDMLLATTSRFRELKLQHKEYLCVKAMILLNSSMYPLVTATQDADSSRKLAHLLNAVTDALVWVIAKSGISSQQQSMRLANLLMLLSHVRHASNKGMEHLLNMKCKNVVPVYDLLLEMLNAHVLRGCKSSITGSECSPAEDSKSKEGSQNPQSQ

SMILES | IC50 (human ERβ) [µM] | Effect upon the ability of E2 to bind to ERα (human ERα) | Body weight, mean (uterus of immature rats; 1 g kg^−1 day^−1 s.c.) | Uterus wet weight, mean (uterus of immature rats; 1 g kg^−1 day^−1 s.c.) [mg] | Uterus/body weight (uterus of immature rats; 1 g kg^−1 day^−1 s.c.) | Change in wet uterine weight (uterus of immature rats; 1 g kg^−1 day^−1 s.c.) | Hypertrophy of the uterine luminal epithelium [1, 2] | Body weight, mean (uterus of immature rats; 0.1 μg kg^−1 day^−1 s.c.) [g] | Uterus wet weight, mean (uterus of immature rats; 0.1 μg kg^−1 day^−1 s.c.) | Uterus/body weight (uterus of immature rats; 0.1 μg kg^−1 day^−1 s.c.) | Body weight, mean (uterus of immature rats; 3 μg kg^−1 day^−1 s.c.) [g] | Uterus wet weight, mean (uterus of immature rats; 3 μg kg^−1 day^−1 s.c.) | Uterus/body weight (uterus of immature rats; 3 μg kg^−1 day^−1 s.c.) | Increase in wet uterine weight compared with vehicle-treated controls (uterus of immature rats; doses of 0.1 and 3 μg kg^−1 day^−1 s.c.) | Hypertrophy of the uterine luminal epithelium (luminal height) ([1]; 0.1 μg kg^−1 day^−1 s.c.) | Hypertrophy of the uterine luminal epithelium ([1]; 3 μg kg^−1 day^−1 s.c.) | Effect on MCF-7 proliferation when administered alone (MCF-7 cells)
CCCCCCC/C=C/C(=O)O [2DEA, trans-2-decenoic acid] | 17 | little or no effect | 45.9 g | 22.9 | 0.51 | did not detect an increase | mild hypertrophy | – | – | – | – | – | – | – | – | – | –
O=C(O)/C=C/CCCCCCCO [10H2DA, 10-hydroxy-trans-2-decenoic acid] | 90 | little or no effect | 42.9 ^* g | 25.9 | 0.59 | did not detect an increase | mild hypertrophy | – | – | – | – | – | – | – | – | – | –
O=C(O)CCCCCCCCCO [10HDA, 10-hydroxydecanoic acid] | 140 | little or no effect | 45.8 g | 25.2 | 0.55 | did not detect an increase | mild hypertrophy | – | – | – | – | – | – | – | – | – | –
C#C[C@]1(O)CC[C@H]2[C@@H]3CCc4cc(O)ccc4[C@H]3CC[C@@]21C [17αEE2, 17α-ethynylestradiol, reference compound] | – | – | – | – | – | – | – | 47.9 | 41.0 ^** mg | 0.87 | 47.1 | 115 ^** mg | 2.5 | over 1.5 fold | only a mild increase in luminal height | marked hypertrophy | –
C=C(CC[C@@H](C)[C@H]1CC[C@H]2[C@@H]3CC=C4C[C@@H](O)CC[C@]4(C)[C@H]3CC[C@]12C)C(C)C [24MET, 24-methylenecholesterol] | 6 | little or no effect | 47.5 g | 25.9 | 0.55 | did not detect an increase | mild hypertrophy | – | – | – | – | – | – | – | – | – | –
CC/C(=C(\c1ccccc1)c1ccc(OCCN(C)C)cc1)c1ccccc1 [tamoxifen] | – | – | – | – | – | – | – | – | – | – | – | – | – | – | – | – | no effect on proliferation

Reference: PMC2529378 (Evidence-based Complementary and Alternative Medicine : eCAM, 2007)
